Source: PubChem BioAssay (several laboratories)
Sampled rows, rich in hits. Any-hit rate of the full collection: about 2.5%.
NTR1 ag: agonists of human NTR1, primary screen, imaging, U2OS cells, beta-arrestin-GFP, high content; activation, % at 20 µM; NTR1-U2OS beta-arrestin-GFP spot imaging, agonist mode; 330,000 tested, 0.17% active; AID 493036, 2011; Neurotensin receptor type 1 (Homo sapiens), P30989;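 active = activation at or above 40% of the spot to cytoplasm intensity ratio, with at least 20 cells analyzed; inconclusive = wells under 20 cells, flagged as cytotoxic or low count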;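 also: 0% = DMSO without peptide and 100% = 100 nM NTR1 peptide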
MC4R antagonist: MC4R antagonists of cAMP signaling, primary screen, cell-based, TR-FRET, antagonist arm of biased-ligand search; inhibition, % at 6.5 µM; 360,000 tested, 0.48% active; MC4R-expressing cells, MTII-stimulated cAMP, LANCE TR-FRET;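 active = inhibition above its plate's cutoff, the mean of tested wells on that plate plus 3 SD, cut at about 29% in these data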;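 also: 0% = Melanotan II alone and 100% = Melanotan II plus saturating MCL0020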
Target sequence (P32245 whole entry, looked up): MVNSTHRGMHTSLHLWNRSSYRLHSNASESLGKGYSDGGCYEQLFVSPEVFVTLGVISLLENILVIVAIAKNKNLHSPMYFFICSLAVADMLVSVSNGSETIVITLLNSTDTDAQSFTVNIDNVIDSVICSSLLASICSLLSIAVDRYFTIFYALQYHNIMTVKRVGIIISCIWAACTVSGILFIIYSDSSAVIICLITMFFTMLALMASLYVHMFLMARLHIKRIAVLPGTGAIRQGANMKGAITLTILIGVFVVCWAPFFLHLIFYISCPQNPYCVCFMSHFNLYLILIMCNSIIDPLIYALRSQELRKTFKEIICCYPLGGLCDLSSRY
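System: U2OS-MC4R stable cell line; Technique: Eu-cAMP/anti-cAMP TR-FRET, emission 671 nm; Repeats: single well per compound; Also added: Melanotan II; Dosing: one concentration, 6.5 µM nominal; Schedule: 30-min compound, 1-h challenge, 1-h detection, room temperature.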
Granule exo inh: LAMP-1 surface exposure blockers, TALL-104 cells – cell-based, flow cytometry, MLPCN library, primary screen. TALL-104 LAMP-1 surface exposure; cells stimulated with thapsigargin and PMA. inhibition, % at 10 µM. 360,000 tested, 0.66% active;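 active = inhibition above about 55%, limit read from the data; inconclusive = no clear call, values can overlap the other calls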
HGIII-sPLA2 inh: human group III sPLA2 inhibitors, primary screen, biochemical, QFRET, BODIPY PC-A2 liposome substrate; Group 3 secretory phospholipase A2 (Homo sapiens), Q9NZ20; inhibition, % at 12.2 µM; 370,000 tested, 0.56% active; QFRET BODIPY PC-A2 liposome hydrolysis, fluorescence;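 active = inhibition above mean plus 3 SD of compounds lying within the high and low control bounds, cut at about 19% in these data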;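 also: 0% = median of test compound wells and 100% = no enzyme DMSO wells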
MC4R barr agon: MC4R agonists recruiting beta-arrestin, primary screen, cell-based, luminescence, agonist arm of biased-ligand search | Melanocortin receptor 4 (Homo sapiens), P32245 | U2OS MC4R beta-arrestin complementation; percent of melanotan II response, DMSO zero | activation, % at 8.9 µM | 360,000 tested, 0.98% active | AID 540308, 2011;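 active = activation above a per-plate cutoff, the mean activation of sample wells on that plate plus 3 SD, cut at about 8% in these data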
Bfl-1 A1 inh: caspase 3/7 activation in MEF A1-2A-BIM cells, primary screen, A1 inhibitor project, cell-based, luminescence, HTS | AID 2462, 2010 | 330,000 tested, 0.066% active | Caspase-Glo 3/7 luminescence, 3 h; percent of clofoctol response, vehicle zero | caspase activation, % (test concentration not listed);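 active = over half of replicate activation scores above 10%, or exactly half above 10 with the replicate mean above 10; inconclusive = replicate mean below 10 yet half the replicates above 10; inactive = over half of replicates below 10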
cAMP nonselect: nonselective cAMP signaling inhibitors, parental cells, counter-screen for MC4R biased antagonist project, cell-based, TR-FRET, U2OS, forskolin, triplicate; inhibition, % at 6.5 µM; shares compounds with MC4R antagonist; 1,600 tested, 26% active; LANCE TR-FRET; AID 602193, 2012;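 active = mean inhibition over triplicates above the low-control well mean plus 3 SD, set per campaign, cut at about 13% in these data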;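 also: signal is single emission at 671 nm which falls as cellular cAMP rises; 0% = forskolin-stimulated wells and 100% = buffer without forskolin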
MC4R cAMP antag: MC4R cAMP antagonists, retest, confirmation, cell-based, TR-FRET | MC4R-expressing cells, MTII-stimulated cAMP | inhibition, % at 6.5 µM | 1,600 tested, 27% active | AID 602195, 2012 | shares compounds with MC4R antagonist; in the data active = inhibition above about 29%;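 also: 0% = agonist stimulated wells alone and 100% = agonist stimulated wells plus saturating reference antagonist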
* hit, by the source's call; ? = inconclusive; · = not tested or not shown.

SMILES	NTR1 ag	MC4R antagonist	Granule exo inh	HGIII-sPLA2 inh	MC4R barr agon	Bfl-1 A1 inh	cAMP nonselect	MC4R cAMP antag
O=[N+]([O-])c1ccc(Sc2cccc[n+]2[O-])c2nonc12	·	48*	96*	-1	-3	·	42*	60*
CCCCc1c(-c2ccccc2OC)ncn1Cc1cccc(F)c1	·	·	·	-10	·	·	·	·
Cc1ccccc1OCc1nnc(SC(C)C(=O)O)n1-c1ccccc1 (stereo not given)	·	42*	-6	1	-1	·	-2	-14
CC(=O)Nc1cccc(NC(=O)CSc2ncc(C(=O)Nc3ccccc3)c(=O)n2C)c1	4	30*	1	-11	-4	-7	0	20
O=C(c1ccc([N+](=O)[O-])cc1)N1CCc2ccccc2C1	-1	29*	-2	1	2	0	4	-3
CCN(c1ccc(OCC(=O)OCC(=O)c2c(N)n(C)c(=O)n(C)c2=O)cc1)S(=O)(=O)c1ccccc1	5	42*	53	7	-2	1	9	19
N#Cc1c(N2CCSCC2)nsc1-c1ccccc1Cl	·	29*	-14	1	-2	0	24*	47*
O=C(CSc1c2c(nc3cc(Cl)ccc13)CCCC2)NCCN1CCOCC1	2	30*	1	0	-3	-1	3	24
O=C(CSc1nnc(-c2ccncc2)n1-c1ccc(Cl)cc1)c1ccc(Cl)c(Cl)c1	·	·	·	-32	·	·	·	·
O=C1/C(=C/c2ccc([N+](=O)[O-])cc2)C=C(c2ccccc2)N1c1ccc(O)cc1	20	32*	2	-2	-1	-1	9	20
COc1ccc(C(=O)OCC(=O)NC(C)CCc2ccccc2)cc1OC (stereo not given)	0	31*	-2	1	1	0	-1	2
CCn1c(/C=C/c2ccccc2C)nc2ccccc2c1=O	2	7	17	6	0	0	·	·
COc1cc(C(=O)Nc2cc(-c3nc4cc(C)ccc4o3)ccc2C)cc(OC)c1OC	16	11	-2	-5	1	0	·	·
CCN(CC)C(=O)C(C)N(C#N)c1nc(Cl)nc(N(C)C)n1 (stereo not given)	0	43*	-1	-2	-2	1	11	28
CSc1ccccc1NC(=O)COC(=O)Cc1ccsc1	0	4	0	4	-1	0	·	·
Cc1ccccc1NC(=O)c1oc(=O)c2ccccc2c1-c1ccccc1	1	-3	0	12	-1	0	·	·
COCCSc1ncccc1-c1nc2ccccc2[nH]1	·	·	·	4	·	·	·	·
CCCc1c(C(=O)Nc2ccc(N3CCOCC3)cc2)cnn1-c1ccccc1	0	-3	-1	5	1	1	·	·
Cc1ccccc1NC(=O)OCCN1CCCC12CCC(c1ccccc1)CC2 (stereo not given)	·	·	·	-8	·	·	·	·
CCN(CC)S(=O)(=O)c1cccc(C(=O)NNC(=O)C2=NN(c3ccccc3)C(=O)CC2)c1	3	-3	-2	-4	-4	3	·	·
COc1ccc(/C=N/NC(=O)CCn2c3ccccc3c3ccccc32)cc1O	8	-9	-2	-40	0	0	·	·
CC[n+]1c(/C=C/c2c[nH]c3ccccc23)ccc2cc(C)ccc21	-3	·	·	-94	·	·	·	·
Cc1ccc(S(=O)(=O)N(C)CC(=O)OCC(=O)N2CCN(c3ccccc3)CC2)cc1	1	33*	1	9	-1	-1	20*	21
COCCNC(=O)CCc1c(C)nc2nc(-c3cc(OC)cc(OC)c3)nn2c1C	0	29*	-1	2	0	0	1	-17
C(=NOCc1ccccc1)c1cccnc1	·	2	20	5	-1	·	·	·
SMILES	NTR1 ag	MC4R antagonist	Granule exo inh	HGIII-sPLA2 inh	MC4R barr agon	Bfl-1 A1 inh	cAMP nonselect	MC4R cAMP antag
Cc1ccc(-n2cccc2/C=C2\C(=N)N3N=C(C(C)C)SC3=NC2=O)cc1	3	73*	-1	-5	-2	1	-3	20
O=C(O)c1cnn(-c2nc(-c3ccc(F)cc3)cs2)c1C(F)(F)F	0	32*	-4	-1	1	1	2	4
CCCN(CC(=O)Nc1ccccc1C)C(=O)CCN1C(=O)c2cccc([N+](=O)[O-])c2C1=O	4	30*	-2	3	-3	1	21*	33*
CCOc1ccccc1-c1nnc(SCC(=O)NC2CC2)n1CC	0	15	25	9	2	0	·	·
COc1ccc(-c2noc(CN(C)CCC3CCCCO3)n2)cc1 (stereo not given)	0	32*	-2	-1	-1	0	-4	-10
O=C1CCc2cc(S(=O)(=O)NCc3ccc(F)cc3)cc3c2N1CC3	2	16	6	-8	-5	·	·	·
CCOC(=O)C1=C(C)C2C3C(=O)N(c4ccccc4C)C(=O)C3C1(C)C1C(=O)N(c3ccccc3C)C(=O)C21 (stereo not given)	0	31*	-2	-14	-1	0	0	-13
CCOc1ccccc1NC(=O)COC(=O)CNS(=O)(=O)c1ccc(C)cc1	1	31*	4	7	0	0	17*	35*
Cc1nnc2n(-c3ccccc3)c(=O)c3c4c(sc3n12)COC(C)(C)C4	0	4	1	5	0	1	·	·
COC(=O)[C@]12C[C@H](CC(=O)NCC34CC5CC(CC(C5)C3)C4)C(=O)N(CCc3ccc(OC)c(OC)c3)C1=C[C@H](C(C)C)O[C@@H]2C1CC1	·	·	·	-11	·	·	·	·
Cc1ccc(Cn2c(SCC(=O)N3CC(=O)Nc4ccccc43)nc3ccccc3c2=O)cc1	4	29*	-3	-1	0	1	-1	-5
C=CCn1c(COc2ccc(Cl)cc2)nnc1SCC(=O)c1ccccc1	·	·	·	-49	·	·	·	·
